Source: PubChem BioAssay
This is a sample that favours compounds with a hit; in the whole collection about 2.7% have one here.
PAD4 FP inh: PAD4 (human) enzyme inhibition | AID 485272 | recombinant PAD4, RCA probe fluorescence polarization | inhibition, % at 6.36 µM | actives 0.41% (n = 330,000) | Q9UM07;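 active means percent inhibition above a cutoff equal to the mean of all tested compounds plus 3 SD, cut at about 15% in these data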;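 further: 0% = PAD4 with RCA probe and DMSO and 100% = probe without PAD4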
SIAE primary: blocks human sialic acid acetylesterase | SIAE FP-Rh probe binding, fluorescence polarization | AID 1053197 | inhibition, % at 9.66 µM | actives 0.69% (n = 370,000) | Q9HAT2;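 active means inhibition above a cutoff: mean of compounds within the control limits plus 3 SD of those, cut at about 17% in these data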;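 further: 0% = plate median of compound wells and 100% = probe without SIAE protein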
RBBP9 inh: blocks human serine hydrolase RBBP9 | O75884 | recombinant RBBP9, FP-Rh probe fluorescence polarization | inhibition, % at 7.94 µM | actives 0.2% (n = 220,000);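 active means inhibition above the campaign mean of all tested compounds plus 3 SD, cut at about 14% in these data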;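 further: plate controls were DMSO wells with RBBP9 for no effect and wells lacking RBBP9 protein for full effect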
Target sequence (O75884 whole entry, looked up): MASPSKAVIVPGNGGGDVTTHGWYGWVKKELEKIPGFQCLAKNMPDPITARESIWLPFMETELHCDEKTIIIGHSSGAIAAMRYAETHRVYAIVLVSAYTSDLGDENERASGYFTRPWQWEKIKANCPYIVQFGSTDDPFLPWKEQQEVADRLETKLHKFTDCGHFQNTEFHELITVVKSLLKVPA
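Measured by: FP readout at 525/598 nm; material: recombinant human RBBP9; also added: Serine-hydrolase probe FP-Rh, 375 nM pre-mixing; medium: Tris buffer pH 8.0, NaCl, Pluronic; replication: one well per compound; doses: one concentration, 7.94 µM nominal, 0.794% DMSO; timing: preincubation 30 min plus labeling 45 min at 25 °C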
PRMT1 inh: inhibitors of human PRMT1; Q99873; recombinant PRMT1, activity-based probe fluorescence polarization; inhibition, % at 2.79 µM; actives 1.3% (n = 370,000);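 active means inhibition above about 21% made by adding two undisclosed values, limit read from the data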
GSTO1 counter: blocks human GSTO1 in RBBP9 counter-screen | P78417 | recombinant GSTO1, activity-based probe fluorescence polarization | inhibition, % at 5.96 µM | actives 1.1% (n = 300,000) | AID 1974;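 active means inhibition above the campaign mean inhibition plus 3 SD, cut at about 35% in these data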;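 further: 0% = GSTO1-1 with DMSO and 100% = wells lacking GSTO1-1 enzyme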
Target sequence (P78417 whole entry, looked up): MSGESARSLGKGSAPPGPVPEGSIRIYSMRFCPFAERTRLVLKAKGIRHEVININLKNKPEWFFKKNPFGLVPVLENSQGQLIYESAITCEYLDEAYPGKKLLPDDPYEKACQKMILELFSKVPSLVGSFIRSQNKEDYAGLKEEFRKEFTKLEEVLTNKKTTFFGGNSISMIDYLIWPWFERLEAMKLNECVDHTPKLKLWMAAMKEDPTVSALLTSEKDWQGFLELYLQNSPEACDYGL
GSTO1 inh conf: GSTO1 (human) inhibition, confirmation; AID 2176; inhibition, % at 5.96 µM; actives 54% (n = 2,400); recombinant GSTO1, probe fluorescence polarization; shares compounds with GSTO1 counter;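 active means inhibition above the primary screen's cutoff, its mean inhibition plus 3 SD, cut at about 35% in these data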;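 further: loss of polarization as inhibitors block binding of rhodamine sulfonate ester activity probe; 0% = GSTO1 with DMSO and 100% = wells lacking GSTO1 enzyme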
GSTO1 recomb ABPP: inhibitors of recombinant human GSTO1. shares compounds with GSTO1 counter. gel ABPP SE-Rh probe fluorescence. inhibition, % at 1 µM. actives 30% (n = 130). AID 463110;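 active means inhibition of the enzyme GSTO1 above about 75%, limit read from the data; inactive means inhibition below that limit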
An asterisk follows results filed as active; . = no result shown.

SMILES | PAD4 FP inh | SIAE primary | RBBP9 inh | PRMT1 inh | GSTO1 counter | GSTO1 inh conf | others
O=C(Nc1ccccc1)Nc1nc(-c2ccc(F)cc2)cs1 | 4.1 | 3.5 | -9.9 | 0.8 | 1.5 | .
O=C(Nc1ccc2c(c1)OCCO2)C(=O)c1c[nH]c2ccccc12 | -0.1 | -7.0 | . | -2.5 | -2.9 | .
CCOC(=O)C1=C(C)N(c2ccc(OC)cc2)C(=O)/C1=C\c1ccc(O)c(OCC)c1 | -3.1 | 11.9 | 2.5 | 31.8* | 56.7* | 9.0
CCCCn1c(SCc2nc3ccccc3s2)nc2cc(S(N)(=O)=O)ccc21 | 0.5 | 3.6 | -14.3 | -1.1 | -16.1 | .
CCOC(=O)N1CCC(N2C(=O)c3ccccc3C2Nc2cc(C(=O)OC)cc(C(=O)OC)c2)CC1 (centres undefined) | -1.2 | -4.8 | -9.5 | -2.8 | 58.9* | -1.3
O=C1C(c2ccccc2)CN1Cc1ccccc1 (centres undefined) | . | -2.0 | . | -0.1 | . | .
Cc1ccc(S(=O)(=O)N[C@@H](Cc2ccccc2)C(=O)CCl)cc1 | 8.2 | 0.2 | -6.2 | 17.9 | 45.0* | 55.0*
O=C1/C(=N\S(=O)(=O)c2cccs2)C([n+]2ccc(CCCc3ccccc3)cc2)=C([O-])c2ccccc21 | 1.1 | -0.5 | -9.9 | 1.7 | 78.8* | 84.4*
CC1(C(=O)Nc2ccc3c(c2)OCCO3)CSCC(=O)N1CCCN1CCOCC1 (centres undefined) | . | 4.1 | . | -2.2 | . | .
O=C(NNc1cc(Br)c(O)c(Br)c1)c1ccccc1 | -1.3 | 9.5 | 7.6 | 22.9* | 64.9* | 27.4
Cc1ccc(-c2nc3ccccc3n3c(C)nnc23)cc1 | . | . | 1.6 | . | . | .
O=C1/C(=N\S(=O)(=O)c2cccs2)C([n+]2cccc(Cc3ccccc3)c2)=C([O-])c2ccccc21 | 5.4 | . | -8.4 | . | 87.0* | 83.1*
COc1cccc(N(C(=O)CCl)C(C(=O)NCCc2ccccc2)c2cccs2)c1 (centres undefined) | 11.0 | -4.0 | -9.5 | 2.2 | 93.8* | 95.3* | GSTO1 recomb ABPP=75.0*
CCOC(=O)N/N=C(\C)c1ccc(OC(F)F)cc1OC(F)F | -1.9 | 2.7 | -3.8 | 2.2 | 6.3 | .
CN(Cc1c(O)ccc2c1oc(=O)c1ccccc12)C1CCCCC1 | 0.2 | -0.9 | -4.5 | 7.6 | 46.3* | 42.0*
CCOC(=O)c1ccc(CC(=O)c2ccc(O)cc2O)o1 | -19.1 | -3.3 | -2.2 | 7.1 | 10.9 | .
Cc1ccc(C)c(S(=O)(=O)Nc2ccc(O)c3ccccc23)c1 | -4.7 | 11.0 | . | 5.8 | 52.7* | 0.0
Nc1cc(Cl)nc(N/N=C/c2ccc([N+](=O)[O-])cc2)n1 | -1.4 | 7.0 | 1.6 | 1.0 | -1.6 | .
Oc1ccc(Cl)cc1-c1cc(-c2ccco2)[nH]n1 | -11.2 | -12.5 | -18.8 | 3.7 | -12.3 | .
CCOC(=O)NC1(NC2CCCCC2)Oc2ccccc2O1 | 5.3 | 4.7 | -0.6 | 19.3 | 51.7* | 6.8
Cn1c(=O)oc2cc(NC(=O)CCl)ccc21 | -3.7 | -3.7 | -1.5 | 6.8 | 76.0* | 86.7*
CC[C@@H](NC(=O)Cn1cc(C)c(=O)[nH]c1=O)c1ccccc1 | . | -3.3 | . | -2.1 | . | .
COc1ccc2c3c(cccc13)N(C)N=C2C | 10.3 | 10.1 | -7.4 | 47.9* | 70.0* | 64.0*
CCC1CCc2c(c3ccccc3[nH]c2=O)O1 (centres undefined) | -1.4 | 0.1 | -4.8 | 0.2 | 5.4 | .
CCCCNC(=O)/C=C1\Sc2ccccc2NC1=O | 2.3 | -0.2 | -5.0 | -0.4 | -1.7 | .
SMILES | PAD4 FP inh | SIAE primary | RBBP9 inh | PRMT1 inh | GSTO1 counter | GSTO1 inh conf | others
Cc1cc(N2CCCCCC2)nc(-c2ccccc2O)n1 | 4.4 | -1.1 | -11.6 | 3.3 | 2.9 | .
COc1ccc(N(C(=O)c2ccco2)C(C(=O)NC2CCCC2)c2cccnc2)c(OC)c1 (centres undefined) | -6.9 | 2.2 | . | 5.5 | 11.8 | .
CCCCCCCCCc1nc(N)n[nH]1 | 8.7 | -8.4 | -10.4 | 1.6 | 3.9 | .
CN(C)C(=O)CSc1nnc(-c2cnccn2)n1C | 4.2 | 1.2 | -6.9 | 1.6 | -3.2 | .
O=C1N=C(N2CCOCC2)S/C1=C/c1cc2c(cc1[N+](=O)[O-])OCO2 | -12.0 | 3.4 | -3.1 | 7.8 | 64.1* | 47.8*
CCOc1ccc(NC(=O)c2cc3ccccc3cc2OC)cc1 | 2.7 | -0.3 | . | 1.2 | -8.9 | .
O=C(CSc1nnc2c(Cl)cc(C(F)(F)F)cn12)Nc1ccc2c(c1)OCO2 | -2.4 | 4.6 | -6.5 | -1.0 | 1.6 | .
c1ccc(CCCCc2ccccn2)cc1 | . | -0.8 | . | 0.0 | . | .
O=C(O)CCCN1C(=O)/C(=C/C=C/c2ccco2)SC1=S | -7.5 | 7.8 | 2.7 | 41.5* | 41.9* | 37.0*
O=C1C(Cl)=C(Nc2ccccc2)C(=O)c2ccccc21 | 1.6 | 0.2 | -8.8 | 5.7 | 101.8* | 89.7*
COc1ccc(NC(=O)CCN2CCN(S(=O)(=O)c3ccc(Br)cc3)CC2)cc1 | 0.6 | -0.7 | . | -3.1 | 71.0* | 5.7
O=C(O)CCCN1C(=O)/C(=C\c2ccccc2OCc2ccccc2)SC1=S | -4.1 | -4.0 | . | -1.5 | 39.5* | 48.0*
COc1ccccc1N=Nc1ccc(O)c2ncccc12 | -6.0 | 14.6 | . | 2.2 | 50.9* | 9.8
COc1cc(O)c2c(c1)OC(c1ccc(O)cc1)CC2=O (centres undefined) | -0.1 | 1.6 | -7.8 | -4.5 | 3.8 | .
NC(=S)c1ccc(OCCCc2ccccc2)cc1 | . | -2.1 | . | 2.7 | . | .
Cc1ccc2c(c1)c1c3n2CCN(C(=O)CCl)C3CCC1 (centres undefined) | -1.5 | 12.3 | . | 0.9 | 93.2* | 93.1* | GSTO1 recomb ABPP=85.0*
Cc1onc(-c2ccccc2)c1C(=O)NNC(=O)c1ccccc1O | 2.4 | 9.0 | . | 8.4 | 47.0* | 5.7
Cc1ccc(-c2csc3nc4cc(C(=O)NC5CCC(O)CC5)ccc4c(=O)n23)cc1 (centres undefined) | -2.1 | -12.7 | . | 1.0 | 38.9* | 21.5
O=C(CCl)N1N=C(c2cccs2)CC1c1ccco1 (centres undefined) | -0.7 | -6.1 | -5.5 | 4.7 | 92.0* | 100.2*
COc1ccc(Cl)cc1-c1cc(C(=O)NCc2cccc(Cl)c2)[nH]n1 | . | -15.7 | . | -1.6 | . | .
Nc1c(C(=O)NCc2ccco2)c2nc3ccccc3nc2n1CCc1ccc(F)cc1 | 37.1* | -4.2 | -10.7 | 5.5 | 75.3* | 57.9*
CC(N=Cc1cccc(O)c1O)c1ccccc1 (centres undefined) | 6.7 | . | -10.9 | . | 77.0* | 53.7*
CC1CN(C(=O)c2ccccc2Sc2ccccc2C#N)CC(C)O1 (centres undefined) | -2.2 | 3.4 | -6.3 | -0.8 | -5.2 | .
COc1cccc2c(SCC(=O)N/N=C/c3ccc(O)c(O)c3)cc(C)nc12 | 1.1 | 5.0 | -10.4 | 29.2* | 61.7* | 9.1
O=C(c1cnn2cccnc12)N1CCN(Cc2ccc3c(c2)OCO3)CC1 | 0.4 | -3.7 | -10.4 | -1.0 | -1.8 | .
